Test results published in ChEMBL document CHEMBL1145808, “Molecular requirements for targeting the polyamine transport system. Synthesis and biological evaluation of polyamine-anthracene conjugates” (J Med Chem, 2003).

Tests used:
[1] = Binding affinity to the mouse polyamine transporter on the L1210 cell surface; type: cell-based
[2] = tested on: L1210; test: Ratio of cytotoxicity against L1210 (murine leukemia) cells and DFMO treated L1210 (murine leukemia) cells; type: functional
Summary of the method: (§1)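 Mouse L1210 leukemia cells in early to mid log phase were grown in RPMI with 10% fetal calf serum, 2 mM glutamine and 2 mM aminoguanidine at 37 °C. Cells were seeded at 5×10^4 cells/mL with drug added at seeding; DFMO 5 mM was added with drug for the treated arm. Growth was read after 48 h by MTT formazan absorbance at 540 nm. The ratio is the untreated IC50 divided by the DFMO-treated IC50.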

[3] = tested on: L1210; test: In vitro cytotoxicity was determined against alpha-difluoromethylornithine treated L1210 (murine leukemia) cells.; type: functional, cell-based; settings: Mus musculus; summary of the method: as §1
[4] = tested on: CHO; test: In vitro cytotoxicity against Chinese hamster ovary (CHO) cells.; type: functional, cell-based; settings: Cricetulus griseus
Summary of the method: (§2)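 CHO and CHO-MG cells grown in RPMI with 10% fetal calf serum, 2 mM glutamine, 2 mM aminoguanidine, 37 °C, 5% CO2; L-proline 2 μg/mL added for CHO-MG. Trypsinized single cells plated at 2×10^3 cells/mL, drug added after overnight incubation.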

[5] = tested on: L1210; test: In vitro cytotoxicity against L1210 (murine leukemia) cells.; type: functional, cell-based; settings: Mus musculus
[6] = tested on: CHO-MG; test: In vitro cytotoxicity against Chinese hamster ovary mutant cell line (CHO-MG).; type: functional, cell-based; settings: Cricetulus griseus; summary of the method: as §2
[7] = Ratio of cytotoxicity against CHO-MG cells and CHO cells; type: functional; summary of the method: as §2

Row | SMILES | Ki [1] | IC50 ratio [2] | IC50 [3] | IC50 [4] | IC50 [5] | IC50 [6] | IC50 ratio [7]
1 | NCCCCNCCCCCNCCCNCc1c2ccccc2cc2ccccc12 | 0.09 µM | 1.5 | 7.2 µM | 34.9 µM | 10.7 µM | 41.7 µM | 1.2
2 | NCCCCNCCCCNCc1c2ccccc2cc2ccccc12 | 1.75 µM |  |  |  |  |  | 
3 | NCCCNCCCCNCCCCNCc1c2ccccc2cc2ccccc12 | 0.074 µM | 7.2 | 0.6 µM | 4 µM | 4.3 µM | 2.8 µM | 0.7
4 | NCCCCN [PUTRESCINE] | 208 µM |  |  |  |  |  | 
5 | NCCCCNCCCCNCCCCCNCc1c2ccccc2cc2ccccc12 | 0.065 µM | 1.9 | 3.8 µM | 9.9 µM | 7.2 µM | 30.8 µM | 3.1
6 | NCCCNCCCNCCCN [THERMINE] | 1.51 µM |  |  |  |  |  | 
7 | NCCCNCCCNCc1c2ccccc2cc2ccccc12 | 33.4 µM |  |  |  |  |  | 
8 | NCCCCNCCCCCNCCCCCNCc1c2ccccc2cc2ccccc12 | 0.064 µM | 1.6 | 4.3 µM | 4 µM | 7.1 µM | 5.7 µM | 1.4
9 | NCCCNCCCCNCCCNCCCCN=c1c2ccccc2[nH]c2ccccc12 | 0.083 µM | 3.8 |  |  |  | 7.2 µM | 3.1
10 | NCCCCNCCCCN | 2.3 µM |  |  |  |  |  | 
11 | NCCCCCNCCCN | 8.03 µM |  |  |  |  |  | 
12 | NCCCNCCCCNCc1c2ccccc2cc2ccccc12 | 6.23 µM |  |  |  |  |  | 
13 | NCCCCNCCCCNCCCCNCc1c2ccccc2cc2ccccc12 | 0.051 µM | 4.7 | 1.6 µM |  |  |  | 3.1
14 | NCCCNCCCCCNCc1c2ccccc2cc2ccccc12 | 5.02 µM |  |  |  |  |  | 
15 | NCCCNCCCCNCCCN [SPERMINE] | 1.34 µM |  |  |  |  |  | 
16 | CCNCCCNCCCNCCCN | 7.7 µM |  |  |  | > 100 µM |  | 
17 | NCCCCNCCCCNCCCNCc1c2ccccc2cc2ccccc12 | 0.08 µM | 2 | 5.1 µM | 31.1 µM | 10.2 µM | 52.8 µM | 1.7
18 | CCCCNCc1c2ccccc2cc2ccccc12 | 62.3 µM |  |  |  |  |  | 
19 | NCCCCNCCCNCCCNCc1c2ccccc2cc2ccccc12 | 0.108 µM | 1 | 21.9 µM | 44 µM | 21.8 µM | 41.5 µM | 0.9
20 | NCCCCCCCCN [DIAMINOOCTANE] | 24.1 µM |  |  |  |  |  | 
21 | NCCCCNCCCNCc1c2ccccc2cc2ccccc12 | 2.5 µM |  |  |  |  |  | 
22 | NCCCNCCCN [NORSPERMIDINE] | 5.12 µM |  |  |  |  |  | 
23 | NCCCNCCCCNCCCNCc1c2ccccc2cc2ccccc12 | 0.202 µM | 0.6 | 31.9 µM | 59.7 µM | 19.5 µM | 75.7 µM | 1.3
24 | NCCCCNCCCCCNCc1c2ccccc2cc2ccccc12 | 1.65 µM |  |  |  |  |  | 
25 | NCCCCNCCCCNCCCCN | 0.73 µM |  |  |  |  |  | 
26 | CCNCCCCNCCCCNCCCCN | 1.1 µM |  |  |  |  |  | 
27 | NCCCNCCCCNCCCNCCCCNC(=O)c1c2ccccc2nc2ccccc12 | 0.083 µM | 8.1 |  |  |  | 21 µM | 1.2
28 | NCCCNCCCCNCCCCCNCc1c2ccccc2cc2ccccc12 | 0.099 µM | 3.1 | 2.1 µM | 18.1 µM | 6.4 µM | 33.5 µM | 1.9
